FGF22 binding: FGF22 (human) thermal shift binding. Q9HCT0. recombinant FGF22 thermal shift, SYPRO orange fluorescence; percent of sucrose octasulfate shift, DMSO zero. activity (Tm shift, normalised), % at 9.99 µM. hit rate 1.5% among 340,000;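 active = mean Tm shift, scaled 0 neutral to 100 positive control, at about 1.3% or above, every replicate too, limit read from the data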
Jurkat NFkB inh: lowers PMA/ionomycin-induced NF-kB signal in Jurkat cells; PMA/ionomycin-induced NF-kB luciferase reporter, luminescence; inhibition, % at 4 µM; hit rate 0.53% among 330,000; AID 435003; in the data active = inhibition above about 50%
697 NFkB inh: inhibitors of the PMA/ionomycin-induced NF-kB reporter in 697 B cells; hit rate 0.33% among 330,000; 697 B-cell NF-kB luciferase reporter, 16 h; inhibition, % at 4 µM; in the data active = inhibition above about 35%
miR-122 sensor: miR-122 inhibition in Huh7 cells | Huh7 miR-122 Renilla luciferase sensor, 48 h; neutral wells = 0, positive control = 100 | hit rate 0.3% among 340,000 | activation (reporter increase), % at 12.5 µM | AID 602342;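 active = mean replicate activation score at least 90 and every replicate individually at or above 90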;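 also: higher luciferase means less miR-122 activity so hits act as miR-122 inhibitors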
NR2E3 ag-1: activates human NR2E3 receptor; Q9Y5X4; CHO-S Gal4-NCOR/VP16-NR2E3 two-hybrid, luciferase; inhibition of corepressor binding, % at 3.98 µM; hit rate 0.35% among 360,000;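 active = inhibition above the mean of all tested compounds plus 3 SD, cut at about 70% in these data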;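 also: higher means lower luciferase signal from less NR2E3 corepressor binding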
Target sequence (Q9Y5X4 whole entry, looked up, the tested form may be a part): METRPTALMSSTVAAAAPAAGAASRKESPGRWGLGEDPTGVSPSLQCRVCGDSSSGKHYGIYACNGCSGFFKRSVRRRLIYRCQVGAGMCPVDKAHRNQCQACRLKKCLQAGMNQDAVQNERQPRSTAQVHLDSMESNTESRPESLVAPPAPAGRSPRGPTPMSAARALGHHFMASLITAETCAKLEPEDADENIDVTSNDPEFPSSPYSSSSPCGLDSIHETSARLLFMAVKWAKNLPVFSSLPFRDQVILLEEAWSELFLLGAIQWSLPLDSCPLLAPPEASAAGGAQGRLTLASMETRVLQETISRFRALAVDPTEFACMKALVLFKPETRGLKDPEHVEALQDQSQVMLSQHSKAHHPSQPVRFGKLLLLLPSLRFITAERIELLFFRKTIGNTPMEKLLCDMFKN
NR2E3 ag-2: NR2E3 (human) agonism; Q9Y5X4; GST-NR2E3/biotin-RetCOR TR-FRET, 1536-well; inhibition of corepressor binding, % at 4.78 µM; hit rate 0.12% among 320,000;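 active = percent inhibition above the cutoff of mean plus 3 SD of all tested compounds, set per screening campaign, cut at about 20% in these data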
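Material: NR2E3–RetCOR corepressor complex / Incubation: Compound–protein incubation for 5 h at 4 °C / Dosing: compound at 4.8 µM, single dose / Detection: time-resolved FRET / Benchmarks: high control biotin, low control 0.6% DMSO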
Jurkat NFkB conf: lowers PMA/ionomycin-induced NF-kB signal in Jurkat cells; shares compounds with Jurkat NFkB inh; Jurkat NF-kB luciferase, 16 h; inhibition, % at 4 µM; hit rate 27% among 2,700;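 active = inhibition reaching about 45% at 4 µM in either replicate, limit read from the data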
Hits are given with their value; – = inactive; · = no result given. Sampled rows, rich in hits. Any-hit rate of the full collection: about 2.2%.

SMILES	FGF22 binding	Jurkat NFkB inh	697 NFkB inh	miR-122 sensor	NR2E3 ag-1	NR2E3 ag-2	Jurkat NFkB conf
COc1ccc(Nc2nc3cc(C)ccc3cc2C#N)c(OC)c1	–	65.1	–	·	–	–	–
C[C@@H]1CN([C@H](C)CO)C(=O)c2cc(C#CC3CCCC3)cnc2O[C@@H]1CN(C)C(=O)Cc1ccccn1	–	·	·	–	·	·	·
COc1ccc(-n2nnnc2-c2cccc(OC)c2)cc1	·	–	–	–	–	–	–
CCOC(=O)c1ccc(NC(=O)c2nc[nH]c2C(=O)NCCCCNC(=O)c2[nH]cnc2C(=O)Nc2ccc(C(=O)OCC)cc2)cc1	–	67	–	–	–	–	–
COc1ccccc1NC(=O)CSc1nnc(-c2ccc(C)cc2)o1	·	–	–	–	–	–	–
CC(C)NC(=O)N(C)C[C@@H]1Oc2ccc(NS(=O)(=O)c3cn(C)cn3)cc2CC(=O)N([C@H](C)CO)C[C@H]1C	–	·	·	–	·	·	·
Cc1cccc(Nc2nc(N3CCCCC3)nc(N3CCCCC3)n2)c1	·	–	–	–	–	–	·
CCCCc1cc(=O)oc2c(CN(C)C)c(O)ccc12	·	–	–	–	–	–	·
O=C(CCl)N(c1ccccc1)c1c[nH]c2ccccc12	·	–	–	–	–	–	·
Cc1nc(CN2CCC(c3ccccc3)CC2)cc(=O)[nH]1	–	–	–	–	–	–	·
Cc1noc(C)c1CSc1nc2ccccc2c(=O)n1-c1ccccc1	·	54	–	99	–	–	–
CC(=O)Nc1ccc(NS(=O)(=O)c2cccc3ccccc23)cc1	·	–	–	–	–	–	·
COc1ccc(COc2cc(-c3cccc(OC)c3)nc3ccc(NC(=O)c4ccc(OC)cc4)cc23)cc1	–	–	–	·	–	–	·
COc1cc(C(=O)N/N=C(\C)c2ccc3c(c2)OCO3)cc(OC)c1OC	–	52	–	·	–	–	–
COc1ccccc1OC(=O)CCN1c2ccccc2Sc2ccccc21	·	–	–	·	–	–	·
CC(=O)N(C)C[C@H]1Oc2ncc(C#C[C@@H](C)O)cc2C(=O)N([C@H](C)CO)C[C@@H]1C	–	·	·	–	·	·	·
Oc1ccc(-c2csc(Nc3ncccn3)n2)cc1	–	–	–	–	–	–	–
Cc1noc(C)c1NC(=O)Nc1ccc2c(c1)C(=O)N(C)[C@@H]1CC[C@@H](CC(=O)N[C@H]3CCN(Cc4ccccc4)C3)O[C@@H]1CO2	–	·	·	–	·	·	·
COc1ccc2cc3cc(C(=O)N4CCCCC4C)oc3nc2c1 (stereo not given)	–	–	–	–	–	–	–
Cc1noc(C)c1NC(=O)N(C)C[C@@H]1Oc2ncc(C#CC3CCCC3)cc2C(=O)N([C@H](C)CO)C[C@@H]1C	–	·	·	–	·	·	·
COc1ccc(S(=O)Cc2ccc(C(=O)N3CCN(c4cccc(C)c4C)CC3)o2)cc1 (stereo not given)	·	51	–	–	–	–	–
CSc1ncnc2c1cnn2-c1ccc(C)cc1C	–	–	–	–	–	–	·
CCSc1nnc(-c2ccccc2NC(C)=O)c(=O)[nH]1	·	–	–	–	–	–	·
Cc1ccc(OCC(=O)c2cc(C)n(CC(F)(F)F)c2C)c([N+](=O)[O-])n1	–	–	–	·	–	–	·
CCn1ccnc1CN(C)Cc1cn(C)nc1-c1ccccc1F	–	–	–	·	–	–	·
CCCCCN=C(N)N/N=C/c1c[nH]c2ccc(OC)cc12	–	100	–	–	–	–	–
COc1ccccc1NC1=CC(=O)CC(c2ccccc2)C1 (stereo not given)	–	52	–	–	–	–	–
C/C(=N\NC(=O)C1COc2ccccc2O1)c1ccccn1 (stereo not given)	·	72.9	–	–	–	–	–
COc1ccc(CNC(=O)N(C)C[C@@H]2OCc3ccccc3-c3c(n(C)c4ccccc34)C(=O)N([C@@H](C)CO)C[C@H]2C)cc1	–	·	·	·	·	·	·
Cn1c(=O)n(Cc2ccc(Cl)cc2)c(=O)c2c1nc1n2CCN1Cc1ccco1	·	–	–	–	–	–	·
